Experimental data from ChEMBL document CHEMBL2034842, “Synthesis, anti-Candida activity, and cytotoxicity of new (4-(4-iodophenyl)thiazol-2-yl)hydrazine derivatives” (Eur J Med Chem, 2012).
Converted amounts (≈) assume the structure as drawn.

Assays:
Staphylococcus warneri = assay: Antibacterial activity against Staphylococcus warneri after 18 to 22 hrs by […]; type: functional
[1] = Cytotoxicity against human Hep2 cells assessed as cell survival fraction at 50 ug/mL after 24 hrs by trypan blue exclusion method; type: cell-based; details: HEp-2 cells, read-out: Survival
How it was run: (§1)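 Hep2 cells grown in DMEM + 10% FBS + 1% pen/strep at 37 °C, 5% CO2, used at 60–70% confluency. Exponential-phase cells (1 × 10^5/mL) incubated 24 h with six concentrations (100–0.05), final DMSO ≤0.5%. Controls were cells alone or cells + DMSO, with 1 mM sodium nitroprusside as positive control. Cells scraped off, mixed 1:1 with 0.4% trypan blue and counted on a hemocytometer by two operators. Blue cells were scored dead; results given as % viable cells.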

[2] = Antiproliferative activity against human Hep2 cells assessed as cell survival fraction at 0.05 ug/mL after 24 hrs by MTT assay; type: cell-based; details: HEp-2 cells, read-out: Survival
How it was run: (§2)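 Hep2 (human laryngeal carcinoma) cells maintained in DMEM + 10% FBS + 1% pen/strep, 37 °C, 5% CO2. Seeded in triplicate at 1 × 10^5/well in serum-free medium and exposed 24 h at 37 °C to six compound concentrations (100–0.05). DMSO stock diluted in medium, final DMSO ≤0.5%. MTT reagent added for 2 h at 37 °C, then detergent for 2 h at RT in the dark. Read as OD550 minus OD650.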

[3] = Antiproliferative activity against human Hep2 cells assessed as cell survival fraction at 100 ug/mL after 24 hrs by MTT assay; type: cell-based; details: HEp-2 cells, read-out: Survival; how it was run: as §2
[4] = Cytotoxicity against human Hep2 cells assessed as cell survival fraction at 100 ug/mL after 24 hrs by trypan blue exclusion method; type: cell-based; details: HEp-2 cells, read-out: Survival; how it was run: as §1
Enterococcus faecalis = assay: Antibacterial activity against Enterococcus faecalis after 18 to 22 hrs by […]; type: functional
[5] = Antiproliferative activity against human Hep2 cells assessed as cell survival fraction at 10 ug/mL after 24 hrs by MTT assay; type: cell-based; details: HEp-2 cells, read-out: Survival; how it was run: as §2
[6] = Cytotoxicity against human Hep2 cells assessed as cell survival fraction at 10 ug/mL after 24 hrs by trypan blue exclusion method; type: cell-based; details: HEp-2 cells, read-out: Survival; how it was run: as §1
[Candida] sake = Antifungal activity against 2 strains of Candida sake after 24 hrs by […]; type: functional; details: Fermentozyma sake
[7] = Cytotoxicity against human Hep2 cells assessed as cell survival fraction at 0.05 ug/mL after 24 hrs by trypan blue exclusion method; type: cell-based; details: HEp-2 cells, read-out: Survival; how it was run: as §1
Nakaseomyces glabratus = assay: Antifungal activity against 4 strains of Candida glabrata after 24 hrs by […]; type: functional
Klebsiella pneumoniae = assay: Antibacterial activity against Klebsiella pneumoniae after 18 to 22 hrs by […]; type: functional
Candida albicans = assay: Antifungal activity against 10 strains of Candida albicans after 24 hrs by […]; type: functional
[8] = Antiproliferative activity against human Hep2 cells assessed as cell survival fraction at 5 ug/mL after 24 hrs by MTT assay; type: cell-based; details: HEp-2 cells, read-out: Survival; how it was run: as §2
Streptococcus pyogenes = assay: Antibacterial activity against Streptococcus pyogenes after 18 to 22 hrs by […]; type: functional
[9] = Antiproliferative activity against human Hep2 cells assessed as cell survival fraction at 0.5 ug/mL after 24 hrs by MTT assay; type: cell-based; details: HEp-2 cells, read-out: Survival; how it was run: as §2
Candida parapsilosis = assay: Antifungal activity against 4 strains of Candida parapsilosis after 24 hrs by […]; type: functional; details: Lodderomyces parapsilosis
[10] = Cytotoxicity against human Hep2 cells assessed as cell survival fraction at 5 ug/mL after 24 hrs by trypan blue exclusion method; type: cell-based; details: HEp-2 cells, read-out: Survival; how it was run: as §1
Staphylococcus aureus = assay: Antibacterial activity against Staphylococcus aureus after 18 to 22 hrs by […]; type: functional
Escherichia coli = assay: Antibacterial activity against Escherichia coli after 18 to 22 hrs by […]; type: functional
HEp-2 [11] = assay: Antiproliferative activity against human Hep2 cells assessed as cell survival fraction after 24 hrs by MTT assay; type: cell-based; details: HEp-2, 24 h
How it was run: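 Hep2 laryngeal carcinoma cells seeded in triplicate at 1 × 10^5/well in serum-free DMEM. Exposed 24 h at 37 °C, 5% CO2, to six concentrations ([…]); DMSO ≤0.5%. MTT reagent added for 2 h at 37 °C, then detergent for 2 h at room temperature in the dark. OD550 minus OD650 read. EC50 from ≥3 independent experiments.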

[12] = Cytotoxicity against human Hep2 cells assessed as cell survival fraction at 0.5 ug/mL after 24 hrs by trypan blue exclusion method; type: cell-based; details: HEp-2 cells, read-out: Survival; how it was run: as §1
Proteus vulgaris = assay: Antibacterial activity against Proteus vulgaris after 18 to 22 hrs by […]; type: functional
Klebsiella aerogenes = assay: Antibacterial activity against Enterobacter aerogenes after 18 to 22 hrs by […]; type: functional
[13] = Antiproliferative activity against human Hep2 cells assessed as cell survival fraction at 50 ug/mL after 24 hrs by MTT assay; type: cell-based; details: HEp-2 cells, read-out: Survival; how it was run: as §2
Candida tropicalis = assay: Antifungal activity against 4 strains of Candida tropicalis after 24 hrs by […]; type: functional
Pichia kudriavzevii = assay: Antifungal activity against 3 strains of Candida krusei after 24 hrs by […]; type: functional
HEp-2 [14] = assay: Cytotoxicity against human Hep2 cells assessed as cell survival fraction after 24 hrs by trypan blue exclusion method; type: cell-based; details: HEp-2, 24 h
How it was run: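 Hep2 cells in DMEM with 10% FBS and 1% penicillin-streptomycin, at 37 °C, 5% CO2, grown to 60–70% confluency. Seeded at 1 × 10^5/mL and exposed 24 h to six concentrations ([…]); DMSO ≤0.5%. Controls were cells alone, cells with DMSO, and 1 mM nitroprusside. Scraped cells mixed 1:1 with 0.4% trypan blue; blue cells counted as dead by hemocytometer, two operators. EC50 from ≥3 independent experiments.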

SMILES	MIC (Staphylococcus warneri) [µg/mL]	viability at 24 h, 50 ug/mL [1] [%]	viability at 24 h, 0.05 ug/mL [2] [%]	viability at 24 h, 100 ug/mL [3] [%]	viability at 24 h, 100 ug/mL [4] [%]	viability at 24 h, 10 ug/mL [5] [%]	viability at 24 h, 10 ug/mL [6] [%]	MIC ([Candida] sake) [µg/mL]	viability at 24 h, 0.05 ug/mL [7] [%]	MIC (Nakaseomyces glabratus) [µg/mL]	MIC (Candida albicans) [µg/mL]	viability at 24 h, 5 ug/mL [8] [%]	viability at 24 h, 0.5 ug/mL [9] [%]	MIC (Candida parapsilosis) [µg/mL]	viability at 24 h, 5 ug/mL [10] [%]	EC50 (HEp-2 [11]) [µg/mL]	viability at 24 h, 0.5 ug/mL [12] [%]	viability at 24 h, 50 ug/mL [13] [%]	MIC (Candida tropicalis) [µg/mL]	MIC (Pichia kudriavzevii) [µg/mL]	also measured
CCC/C(C)=N/Nc1nc(-c2ccc(I)cc2)cs1	32 (≈ 83.1 µM)	63	100	0	60	68	60	32 (≈ 83.1 µM)	92	2 (≈ 5.19 µM)	0.25 (≈ 0.649 µM)	72	98	2 (≈ 5.19 µM)	65	45 (≈ 117 µM)	75	62	0.5 (≈ 1.3 µM)	4 (≈ 10.4 µM)	MIC (Enterococcus faecalis): 32 µg/mL (≈ 83.1 µM); MIC (Klebsiella pneumoniae): 32 µg/mL (≈ 83.1 µM); MIC (Streptococcus pyogenes): 4 µg/mL (≈ 10.4 µM); MIC (Staphylococcus aureus): 32 µg/mL (≈ 83.1 µM); MIC (Escherichia coli): > 128 µg/mL; MIC (Proteus vulgaris): > 128 µg/mL; MIC (Klebsiella aerogenes): > 128 µg/mL
CCC(CC)=NNc1nc(-c2ccc(I)cc2)cs1	32 (≈ 83.1 µM)	63	95	10	58	90	67	256 (≈ 664 µM)	92	2 (≈ 5.19 µM)	0.25 (≈ 0.649 µM)	90	92	2 (≈ 5.19 µM)	80	50 (≈ 130 µM)	85	45	0.5 (≈ 1.3 µM)	256 (≈ 664 µM)	MIC (Enterococcus faecalis): 32 µg/mL (≈ 83.1 µM); MIC (Klebsiella pneumoniae): 16 µg/mL (≈ 41.5 µM); MIC (Streptococcus pyogenes): 32 µg/mL (≈ 83.1 µM); MIC (Staphylococcus aureus): > 128 µg/mL; MIC (Escherichia coli): 32 µg/mL (≈ 83.1 µM); MIC (Proteus vulgaris): 32 µg/mL (≈ 83.1 µM); MIC (Klebsiella aerogenes): 16 µg/mL (≈ 41.5 µM)
CCCCC/C(C)=N/Nc1nc(-c2ccc(I)cc2)cs1	32 (≈ 77.4 µM)	42	100	0	33	89	83	32 (≈ 77.4 µM)	98	2 (≈ 4.84 µM)	0.25 (≈ 0.605 µM)	90	100	2 (≈ 4.84 µM)	90	42 (≈ 102 µM)	95	22	0.5 (≈ 1.21 µM)	2 (≈ 4.84 µM)	MIC (Enterococcus faecalis): 32 µg/mL (≈ 77.4 µM); EC50 (HEp-2 [14]): 62 µg/mL (≈ 150 µM); MIC (Klebsiella pneumoniae): > 128 µg/mL; MIC (Streptococcus pyogenes): 8 µg/mL (≈ 19.4 µM); MIC (Staphylococcus aureus): 32 µg/mL (≈ 77.4 µM); MIC (Escherichia coli): > 128 µg/mL; MIC (Proteus vulgaris): > 128 µg/mL; MIC (Klebsiella aerogenes): > 128 µg/mL
CC1CCC/C1=N\Nc1nc(-c2ccc(I)cc2)cs1 (centres undefined)	32 (≈ 80.5 µM)	0	100	6	0	36	70	32 (≈ 80.5 µM)	92	2 (≈ 5.03 µM)	0.25 (≈ 0.629 µM)	60	90	2 (≈ 5.03 µM)	67	30 (≈ 75.5 µM)	89	12	0.5 (≈ 1.26 µM)	2 (≈ 5.03 µM)	MIC (Enterococcus faecalis): 32 µg/mL (≈ 80.5 µM); EC50 (HEp-2 [14]): 30 µg/mL (≈ 75.5 µM); MIC (Klebsiella pneumoniae): > 128 µg/mL; MIC (Streptococcus pyogenes): 8 µg/mL (≈ 20.1 µM); MIC (Staphylococcus aureus): 32 µg/mL (≈ 80.5 µM); MIC (Escherichia coli): 32 µg/mL (≈ 80.5 µM); MIC (Proteus vulgaris): 32 µg/mL (≈ 80.5 µM); MIC (Klebsiella aerogenes): > 128 µg/mL
CC1CC/C(=N\Nc2nc(-c3ccc(I)cc3)cs2)C1 (centres undefined)	32 (≈ 80.5 µM)	69	100	10	0	90	88	4 (≈ 10.1 µM)	95	2 (≈ 5.03 µM)	0.25 (≈ 0.629 µM)	92	100	2 (≈ 5.03 µM)	83	50 (≈ 126 µM)	92	28	0.5 (≈ 1.26 µM)	2 (≈ 5.03 µM)	MIC (Enterococcus faecalis): 32 µg/mL (≈ 80.5 µM); EC50 (HEp-2 [14]): 51 µg/mL (≈ 128 µM); MIC (Klebsiella pneumoniae): > 128 µg/mL; MIC (Streptococcus pyogenes): 32 µg/mL (≈ 80.5 µM); MIC (Staphylococcus aureus): 32 µg/mL (≈ 80.5 µM); MIC (Escherichia coli): 32 µg/mL (≈ 80.5 µM); MIC (Proteus vulgaris): 32 µg/mL (≈ 80.5 µM); MIC (Klebsiella aerogenes): 32 µg/mL (≈ 80.5 µM)
C/C(=N\Nc1nc(-c2ccc(I)cc2)cs1)c1ccncc1	8 (≈ 19 µM)	37	95	0	0	35	30	4 (≈ 9.52 µM)	90	2 (≈ 4.76 µM)	0.25 (≈ 0.595 µM)	58	95	2 (≈ 4.76 µM)	66	25 (≈ 59.5 µM)	85	10	0.5 (≈ 1.19 µM)	2 (≈ 4.76 µM)	MIC (Enterococcus faecalis): 4 µg/mL (≈ 9.52 µM); EC50 (HEp-2 [14]): 30 µg/mL (≈ 71.4 µM); MIC (Klebsiella pneumoniae): > 128 µg/mL; MIC (Streptococcus pyogenes): 4 µg/mL (≈ 9.52 µM); MIC (Staphylococcus aureus): 8 µg/mL (≈ 19 µM); MIC (Escherichia coli): 16 µg/mL (≈ 38.1 µM); MIC (Proteus vulgaris): 16 µg/mL (≈ 38.1 µM); MIC (Klebsiella aerogenes): > 128 µg/mL
Ic1ccc(-c2csc(N/N=C/c3cccc4ccccc34)n2)cc1	> 128	39	95	2	0	80	73	64 (≈ 141 µM)	90	2 (≈ 4.39 µM)	0.25 (≈ 0.549 µM)	78	80	2 (≈ 4.39 µM)	80	35 (≈ 76.9 µM)	80	5	0.5 (≈ 1.1 µM)	64 (≈ 141 µM)	MIC (Enterococcus faecalis): 32 µg/mL (≈ 70.3 µM); EC50 (HEp-2 [14]): 40 µg/mL (≈ 87.8 µM); MIC (Klebsiella pneumoniae): 16 µg/mL (≈ 35.1 µM); MIC (Streptococcus pyogenes): 32 µg/mL (≈ 70.3 µM); MIC (Staphylococcus aureus): > 128 µg/mL; MIC (Escherichia coli): 16 µg/mL (≈ 35.1 µM); MIC (Proteus vulgaris): 16 µg/mL (≈ 35.1 µM); MIC (Klebsiella aerogenes): 16 µg/mL (≈ 35.1 µM)
Clc1ccccc1C(c1ccccc1)(c1ccccc1)n1ccnc1 [CLOTRIMAZOLE]		20	100	20	10	70	68	2 (≈ 5.8 µM)	100	0.25 (≈ 0.725 µM)	2 (≈ 5.8 µM)	82	85	0.5 (≈ 1.45 µM)	70	48 (≈ 139 µM)	87	32	1 (≈ 2.9 µM)	2 (≈ 5.8 µM)	EC50 (HEp-2 [14]): 40 µg/mL (≈ 116 µM)
